# Key:
# Type in all cases: functional
# Klebsiella pneumoniae [1] = assay: Antimicrobial activity against Klebsiella pneumoniae E363 by broth macrodilution method
# Outline: (§1)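 MIC by CLSI-approved broth macrodilution in one-quarter-strength cation-adjusted Mueller Hinton broth, each drug tested alone. Clinical gram-negative isolates were stored frozen at −70°C in double-strength skim milk before testing.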
# Klebsiella pneumoniae [2] = assay: Antimicrobial activity against Klebsiella pneumoniae E364 by broth macrodilution method
# Outline: (§2)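 CLSI-approved broth macrodilution in one-quarter-strength cation-adjusted Mueller Hinton broth. Each drug was tested alone against each clinical gram-negative isolate to give the MIC. Strains were stored frozen at −70°C in double-strength skim milk before testing.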
# Citrobacter freundii [3] = assay: Antimicrobial activity against Citrobacter freundii E384 by broth macrodilution method; outline: as §1
# Escherichia coli [4] = assay: Antimicrobial activity against Escherichia coli E393 by broth macrodilution method; outline: as §1
# Escherichia coli [5] = assay: Antimicrobial activity against Escherichia coli E396 by broth macrodilution method; outline: as §1
# Escherichia coli [6] = assay: Antimicrobial activity against Escherichia coli E408 by broth macrodilution method; outline: as §2
# Escherichia coli [7] = assay: Antimicrobial activity against Escherichia coli E395 by broth macrodilution method; outline: as §1
# Escherichia coli [8] = assay: Antimicrobial activity against Escherichia coli E412 by broth macrodilution method; outline: as §2
# Escherichia coli [9] = assay: Antimicrobial activity against Escherichia coli E434 by broth macrodilution method; outline: as §2
# Escherichia coli [10] = assay: Antimicrobial activity against Escherichia coli E425 by broth macrodilution method; outline: as §2
# Klebsiella pneumoniae [11] = assay: Antimicrobial activity against Klebsiella pneumoniae E426 by broth macrodilution method; outline: as §2
# Klebsiella pneumoniae [12] = assay: Antimicrobial activity against Klebsiella pneumoniae E371 by broth macrodilution method; outline: as §2
# Klebsiella pneumoniae [13] = assay: Antimicrobial activity against Klebsiella pneumoniae E354 by broth macrodilution method; outline: as §1
# Pseudomonas aeruginosa = assay: Antimicrobial activity against Pseudomonas aeruginosa P335 by broth macrodilution method; outline: as §1
# Escherichia coli [14] = assay: Antimicrobial activity against Escherichia coli E394 by broth macrodilution method; outline: as §2
# Klebsiella pneumoniae [15] = assay: Antimicrobial activity against Klebsiella pneumoniae E370 by broth macrodilution method; outline: as §2
# Klebsiella pneumoniae [16] = assay: Antimicrobial activity against Klebsiella pneumoniae E427 by broth macrodilution method; outline: as §2
# Escherichia coli [17] = assay: Antimicrobial activity against Escherichia coli E409 by broth macrodilution method; outline: as §2
# Escherichia coli [18] = assay: Antimicrobial activity against Escherichia coli E413 by broth macrodilution method; outline: as §2
# Klebsiella pneumoniae [19] = assay: Antimicrobial activity against Klebsiella pneumoniae E367 by broth macrodilution method; outline: as §2
# Klebsiella pneumoniae [20] = assay: Antimicrobial activity against Klebsiella pneumoniae E433 by broth macrodilution method; outline: as §1
# Enterobacter cloacae [21] = assay: Antimicrobial activity against Enterobacter cloacae E397 by broth macrodilution method; outline: as §1
# Escherichia coli [22] = assay: Antimicrobial activity against Escherichia coli E435 by broth macrodilution method; outline: as §2
# Klebsiella pneumoniae [23] = assay: Antimicrobial activity against Klebsiella pneumoniae E411 by broth macrodilution method; outline: as §2
# Klebsiella pneumoniae [24] = assay: Antimicrobial activity against Klebsiella pneumoniae E369 by broth macrodilution method; outline: as §2
# Enterobacter cloacae [25] = assay: Antimicrobial activity against Enterobacter cloacae E373 by broth macrodilution method; outline: as §1
# Klebsiella pneumoniae [26] = assay: Antimicrobial activity against Klebsiella pneumoniae E353 by broth macrodilution method; outline: as §2
# Escherichia coli [27] = assay: Antimicrobial activity against Escherichia coli E430 by broth macrodilution method; outline: as §2
# Escherichia coli [28] = assay: Antimicrobial activity against Escherichia coli E410 by broth macrodilution method; outline: as §1
# Escherichia coli [29] = assay: Antimicrobial activity against Escherichia coli E436 by broth macrodilution method; outline: as §2
# Citrobacter freundii [30] = assay: Antimicrobial activity against Citrobacter freundii E400 by broth macrodilution method; outline: as §2
# Escherichia coli [31] = assay: Antimicrobial activity against Escherichia coli E424 by broth macrodilution method; outline: as §2
# Escherichia coli [32] = assay: Antimicrobial activity against Escherichia coli E351 by broth macrodilution method; outline: as §1
# Klebsiella pneumoniae [33] = assay: Antimicrobial activity against Klebsiella pneumoniae E372 by broth macrodilution method; outline: as §2
# Klebsiella pneumoniae [34] = assay: Antimicrobial activity against Klebsiella pneumoniae E431 by broth macrodilution method; outline: as §2
# Klebsiella pneumoniae [35] = assay: Antimicrobial activity against Klebsiella pneumoniae E422 by broth macrodilution method; outline: as §1
# Klebsiella pneumoniae [36] = assay: Antimicrobial activity against Klebsiella pneumoniae E368 by broth macrodilution method; outline: as §2
smiles,measurement,setting,value
C[C@H]1COc2c(N3CCN(C)CC3)c(F)cc3c(=O)c(C(=O)O)cn1c23.C[C@H]1COc2c(N3CCN(C)CC3)c(F)cc3c(=O)c(C(=O)O)cn1c23.O [LEVOFLOXACIN],MIC,Klebsiella pneumoniae [1],0.06 µg/mL
same,MIC,Klebsiella pneumoniae [2],2 µg/mL
same,MIC,Citrobacter freundii [3],0.125 µg/mL
same,MIC,Escherichia coli [4],16 µg/mL
same,MIC,Escherichia coli [5],16 µg/mL
same,MIC,Escherichia coli [6],32 µg/mL
same,MIC,Escherichia coli [7],16 µg/mL
same,MIC,Escherichia coli [8],8 µg/mL
same,MIC,Escherichia coli [9],0.125 µg/mL
same,MIC,Escherichia coli [10],2 µg/mL
same,MIC,Klebsiella pneumoniae [11],4 µg/mL
same,MIC,Klebsiella pneumoniae [12],32 µg/mL
same,MIC,Klebsiella pneumoniae [13],16 µg/mL
same,MIC,Pseudomonas aeruginosa,16 µg/mL
same,MIC,Escherichia coli [14],32 µg/mL
same,MIC,Klebsiella pneumoniae [15],32 µg/mL
same,MIC,Klebsiella pneumoniae [16],2 µg/mL
same,MIC,Escherichia coli [17],8 µg/mL
same,MIC,Escherichia coli [18],8 µg/mL
same,MIC,Klebsiella pneumoniae [19],0.25 µg/mL
same,MIC,Klebsiella pneumoniae [20],16 µg/mL
same,MIC,Enterobacter cloacae [21],16 µg/mL
same,MIC,Escherichia coli [22],0.125 µg/mL
same,MIC,Klebsiella pneumoniae [23],2 µg/mL
same,MIC,Klebsiella pneumoniae [24],64 µg/mL
same,MIC,Enterobacter cloacae [25],0.06 µg/mL
same,MIC,Klebsiella pneumoniae [26],0.25 µg/mL
same,MIC,Escherichia coli [27],0.125 µg/mL
same,MIC,Escherichia coli [28],4 µg/mL
same,MIC,Escherichia coli [29],0.125 µg/mL
same,MIC,Citrobacter freundii [30],32 µg/mL
same,MIC,Escherichia coli [31],0.25 µg/mL
same,MIC,Escherichia coli [32],16 µg/mL
same,MIC,Klebsiella pneumoniae [33],0.25 µg/mL
same,MIC,Klebsiella pneumoniae [34],4 µg/mL
same,MIC,Klebsiella pneumoniae [35],16 µg/mL
same,MIC,Klebsiella pneumoniae [36],8 µg/mL

# From ChEMBL document CHEMBL1629611, “Activity of levofloxacin alone and in combination with a DnaK inhibitor against gram-negative rods, including levofloxacin-resistant strains” (2009)
